Hits are enriched below; roughly 4.7% of the tested compounds scored in any of these assays.
Cl transport mod: modulators of human KCC2 chloride dependent transport | Q9H2X9 | KCC2 cells, thallium flux FluoZin-2 fluorescence | B-score of Tl+ flux slope (higher = more flux/activation; lower = inhibition) at 10 µM | 190,000 compounds, 2.2% hits;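 active = thallium flux slope and its plate-corrected score both differing from the plate sample mean at a set confidence after two filtering rounds, in either direction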;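 also: slope of fluorescence scaled to starting intensity during 10 to 20 s after thallium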
MrgX1 antag: blocks BAM8-22 activation of human MrgX1 receptor. MRGX1-HEK293 calcium flux, Fluo-4, BAM8-22 antagonism; active compounds read low. B-score at 10 µM. 310,000 compounds, 1.3% hits. AID 588676;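 active = calcium-response B-score plate-corrected more than 3 library SD below zero, starting fluorescence within 5 deviations, no agonist response on first addition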;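 also: peak minus trough fluorescence over baseline after final BAM8-22 challenge near maximal dose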
MrgX1 allo act: human MrgX1 positive allosteric modulation, primary screen | Q96LB2 | MrgX1-HEK293, Fluo-4 calcium flux, FDSS; active compounds read high | B-score at 10 µM | 310,000 compounds, 0.63% hits | AID 588675;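 active = plate-corrected calcium response at least 3 library SD above typical, normal starting fluorescence, not activating the receptor alone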;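 also: compound read alongside a low EC10 to EC30 dose of BAM8-22 agonist; peak minus trough fluorescence over baseline measured at the second addition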
MrgX1 ag: human MrgX1 receptor agonism, primary screen; MrgX1-HEK293 cells, Fluo-4 calcium fluorescence, agonist mode; active compounds read high; Q96LB2; B-score at 10 µM; 310,000 compounds, 0.44% hits; AID 588627;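 active = calcium response B-score plate-corrected fluorescence ratio at least 3 library SD, with starting fluorescence B-score inside 5 SD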
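Test system: HEK293 cells stably expressing human MrgX1 receptor; amount: 15,000 cells per well; doses: compound delivered in addition one of three; times: overnight plating before 1 h dye loading; detection: Fluo-4 NW calcium-flux fluorescence, kinetic read; read-out basis: B-scored fluorescence response ratio; controls: positive and negative controls per plate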
RGS4 inh: human RGS4 inhibition; P49798; HEK293 M3R/RGS4 inducible, Fluo-4 calcium flux; active compounds read high; triggered by carbachol at its EC20; B-score at 10 µM; 310,000 compounds, 0.45% hits; AID 463165;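 active = B-score, a plate-corrected calcium signal, over three deviations above library mean, with baseline fluorescence within five deviations of library mean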;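 also: RGS4 expression induced by doxycycline in cells with stable M3 receptor; B-score is computed from the integrated fluorescence ratio over baseline after carbachol; higher B-score means a larger calcium signal and so more RGS4 inhibition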
RGS4 pot: RGS4 potentiation or activation; HEK293 M3R/inducible RGS4, carbachol calcium flux Fluo4; active compounds read low; B-score at 10 µM; 310,000 compounds, 0.92% hits; AID 463111;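 active = B-score of the integrated calcium signal more than 4 SD below the library mean, with starting fluorescence not abnormally high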;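 also: negative B-score means reduced calcium response which marks RGS4 activation or potentiation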
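Also added: carbachol at ECmax as muscarinic agonist stimulus; Assay system: HEK293 cells with stable M3R and inducible RGS4; Timing: overnight RGS4 induction, 30 min dye load 37 °C, 20 min compound RT; Measured by: Fluo4-AM (2 µM) calcium-flux fluorescence, kinetic read.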
* marks the source's active call; other numbers are inactive results; i = inactive; x = not tested or not shown.

SMILES | Cl transport mod | MrgX1 antag | MrgX1 allo act | MrgX1 ag | RGS4 inh | RGS4 pot
Cc1ccc(-c2cc(C(=O)Nc3ccncc3)c3ccccc3n2)cc1 | x | -7.6* | i | i | i | i
CC(C)CC(=O)NC(=S)Nc1nc(-c2cccc3ccccc23)cs1 | x | i | i | i | i | -7.1*
Cc1coc2cc3oc(=O)c(CCC(=O)N4CCC(C(=O)O)(c5ccccc5)CC4)c(C)c3cc12 | x | i | i | i | i | i
Nc1c2c(nc3ccc(Br)cc13)N(C1CCCCC1)CC2 | 0.082 | i | 14* | i | i | i
Cc1cccc(NS(=O)(=O)c2ccc(C(=O)N3CCC3)cc2)c1C | x | i | i | i | i | i
COc1ccc(N(CC(=O)NN=C2CCN(C)CC2)S(=O)(=O)c2ccccc2)c(OC)c1 | x | i | i | i | i | i
CN(C(=O)COC(=O)C1CCN(S(=O)(=O)c2ccc3c(c2)OCCO3)CC1)C1CCCCC1 | x | i | i | i | i | i
CN(C)S(=O)(=O)n1cc(/C=C(\NC(=O)c2ccccc2F)C(=O)NCCCn2ccnc2)c2ccccc21 | x | x | x | x | i | -9.6*
CCC(C)Oc1cccc(C(=O)Nc2ccccc2N2CCOCC2)c1 (centres undefined) | 0.034 | i | i | i | i | i
CCOC(=O)N1CCC(NC(=O)c2ccc3c(c2)N(C)C(=O)/C(=C/c2cccc(OC)c2)S3)CC1 | x | i | i | i | i | i
Cc1ccc2nc(N3C(=O)C(O)=C(C(=O)c4cc5ccccc5o4)C3c3cccs3)sc2c1 (centres undefined) | x | -5.6* | i | i | i | i
CCCCOc1ccc(CSCCN)cc1Cl | 0.45 | i | i | i | i | i
COc1ccc(Br)cc1C(=O)Nc1ccc(Cc2ccncc2)cc1 | x | i | i | i | i | i
CCCCOc1ccc(C(=O)NNC(=S)NC(=O)CC)cc1 | 36* | i | i | i | i | i
CCCNC(=O)c1ccc(CN2CCc3ccccc3C2)cc1 | -0.53 | i | i | i | i | -7.1*
N#CCC(=O)N/N=C/c1cc(Br)ccc1OCc1cccc2ccccc12 | x | i | i | i | i | i
O=C(c1ccc(Cl)cc1)N(c1ccccn1)C1CCCCC1 | 0.15 | i | i | i | i | i
Cc1ccc(C(C)C)c(OCc2nn(CC(=O)c3ccc(Cl)cc3)c3[n+]2CCCCC3)c1 | -0.8 | i | i | i | i | -7.4*
O=Nc1c(-c2ccccc2)cc2ccccn12 | x | i | i | i | i | i
CCOC(=O)C1(Cc2ccccc2C)CCCN(C(=O)c2ccc3nccnc3c2)C1 (centres undefined) | x | i | i | i | i | -7.1*
CCNc1nc(CN2CCCCC2)nc2scc(-c3ccccc3)c12 | -0.29 | i | i | i | i | -7.2*
CCN(c1ccccc1)S(=O)(=O)c1ccc(NC(=S)NC(=O)c2cccs2)cc1 | 16* | i | i | i | i | i
Cc1ccc(S(=O)(=O)NC2=NCN(CCc3ccccc3)CN2)cc1 | x | i | i | i | i | i
Cc1nc(NCCc2ccccc2)c2nnn(Cc3ccccc3)c2n1 | x | i | i | i | i | i
O=[N+]([O-])c1ccc(S(=O)(=O)N2CCN(C3CCN(Cc4ccccc4)CC3)CC2)cc1 | x | i | i | i | i | -7.5*
SMILES | Cl transport mod | MrgX1 antag | MrgX1 allo act | MrgX1 ag | RGS4 inh | RGS4 pot
CCOC(=O)c1sc(NC(=O)c2cc(-c3ccccc3C)nc3ccccc23)c(C#N)c1C | -4.6 | i | i | i | i | i
N#C/C(=C\c1ccc(Sc2nc3ccccc3[nH]2)o1)c1ccccc1 | 0.35 | -4.8* | i | i | i | i
O=C(O)CC/C(=C\c1cc([N+](=O)[O-])ccc1Cl)c1nc2ccccc2s1 | -10* | i | i | i | i | i
CN(CC(=O)Oc1ccc(-c2nnco2)cc1)S(=O)(=O)c1ccc(F)cc1 | x | i | i | i | i | i
CC1CC(CC(C)C(=O)NC(=S)Nc2ccc(S(N)(=O)=O)cc2)C(=O)O1 (centres undefined) | 1.3 | -6.5* | i | i | i | i
CS(=O)(=O)N(CC(=O)NCc1ccco1)c1ccc(OCc2ccccc2)cc1 | -0.6 | i | i | i | i | i
COc1ccccc1C(=O)Nc1nnc(S(=O)(=O)N2CCN(c3ccc(F)cc3)CC2)s1 | x | i | i | i | i | i
COc1ccc(CCN2CC(C(=O)NCc3ccccc3)CCC2=O)cc1 (centres undefined) | x | i | i | i | i | i
CCOC(=O)c1c(NC(C)=O)sc2c(OC)c(Br)ccc12 | x | i | i | i | i | i
O=C(CN(Cc1ccccc1)S(=O)(=O)c1ccc2c(c1)OCCO2)N/N=C/c1ccc(F)cc1 | -0.52 | i | i | i | i | i
O=C(Sc1cccc2cccnc12)c1ccc(F)cc1 | 64* | x | x | x | x | x
COC(=O)c1ccc2c(c1)C(C)(C)C(/C=C/c1ccc(OC)c(OC)c1OC)=[N+]2C | -1.3 | -6.5* | i | i | i | i
Cc1ccc(C)c(NC(=O)/C(C#N)=C/c2ccc(Sc3nncn3C)c([N+](=O)[O-])c2)c1 | -0.32 | i | i | i | 6.2* | i
COc1ccc(N(CC(=O)NCc2ccccc2OC)S(=O)(=O)c2c(C)nn(C)c2C)cc1 | -0.76 | -6.3* | i | i | i | i
O=[N+]([O-])c1ccccc1S(=O)(=O)N1CCCC(C(F)(F)F)C1 (centres undefined) | x | i | i | i | i | i
C=C(C)COc1ccc(-c2nc(N)ncc2Oc2ccccc2OC)c(O)c1 | -0.6 | i | i | i | x | x
CCOC(=O)c1ccc(NC(=S)NNC(=O)COC)cc1 | -0.012 | -7.9* | i | i | i | i
O=C(Cc1ccc(Cl)cc1)Nc1ccccc1N1CCN(C(=O)c2ccccc2)CC1 | x | i | i | i | i | -7.1*

Screening results deposited in PubChem by several laboratories.
